This note sets out measurements from ChEMBL document CHEMBL2203056, “Antimutagenic thio compounds from Sisymbrium officinale” (J Nat Prod, 2012).

Series [1] is described as follows: Cytotoxicity against Escherichia coli WP2 (trpE65 deltauvrApKM101) assessed as cell viability up to 10 to 300 ug/mL after 72 hrs in presence of 25 ug/plate 2-aminofluorene and metabolic activation system S9. In kind it is ADME, organism-based. The conditions noted are these: read-out: Activity.
For series [2], the system named is Escherichia coli. Nature of the series: Antimutagenic activity in Escherichia coli WP2 (trpE65 deltauvrA) assessed as maximal inhibition of methyl methane sulfonate-induced mutagenic effect at 10 to 300 ug/plate after 72 hrs in absence of metabolic activation system S9 by Ames test. The class given is functional. Put shortly:
(§1)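 Preincubation Ames test with E. coli WP2 strains, from 16 h overnight cultures at 37 °C (about 2 × 10^9 bacteria/mL). Culture, mutagen, test substance (DMSO, 2% v/v vehicle) and either S9 mix (phenobarbital/β-naphthoflavone-induced rat liver) or 0.1 M phosphate buffer were shaken 30 min at 37 °C. Mutagens were MMS 1700 μg/plate without S9, and 2AA or 2AF 25 μg/plate with S9. Then top agar with 0.5 mM tryptophan on minimal agar, 72 h at 37 °C; tryptophan-independent revertants scored. Inhibition = 100 − (T/M × 100). Triplicates, at least two experiments.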

Series [3] in a line: Cytotoxicity against Escherichia coli WP2 (trpE65) assessed as cell viability up to 10 to 300 ug/mL after 72 hrs in presence of 1700 ug/plate methyl methane sulfonate. In kind it is organism-based. Particulars: Escherichia coli WP2 (trpE65) cells, read-out: Activity. The gist of the method: (§2)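 Viability check on the antimutagenicity mixtures. Culture, mutagen (MMS 1700 μg/plate; 2AA or 2AF 25 μg/plate with S9 mix), test substance and S9 mix or 0.1 M phosphate buffer were shaken 30 min at 37 °C. Mixtures were diluted to 2 × 10^3 cells/mL, plated in top agar on nutrient agar and incubated 72 h at 37 °C. Colonies counted and compared with the solvent-only negative control.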

Series [4] concerns Escherichia coli. The series can be described thus: Antimutagenic activity in Escherichia coli WP2 (trpE65) assessed as maximal inhibition of 2-aminofluorene-induced mutagenic effect at 10 to 300 ug/plate after 72 hrs in presence of metabolic activation system S9 by Ames test. The class given is functional. The gist of the method:
as §1

The test system of series [5] is Escherichia coli. Nature of the series: Antimutagenic activity in Escherichia coli WP2 (trpE65) assessed as maximal inhibition of methyl methane sulfonate-induced mutagenic effect at 10 to 300 ug/plate after 72 hrs in absence of metabolic activation system S9 by Ames test. In kind it is functional. The gist of the method:
as §1

The test system of series [6] is Escherichia coli. The series can be described thus: Antimutagenic activity in Escherichia coli WP2 (trpE65 deltauvrA) assessed as maximal inhibition of 2-aminoanthracene-induced mutagenic effect at 10 to 300 ug/plate after 72 hrs in presence of metabolic activation system S9 by Ames test. In kind it is functional. Put shortly:
as §1

Series [7] can be described thus: Cytotoxicity against Escherichia coli WP2 (trpE65) assessed as cell viability up to 10 to 300 ug/mL after 72 hrs in presence of 25 ug/plate 2-aminoanthracene and metabolic activation system S9. The class given is ADME, organism-based. Particulars: read-out: Activity.
A short description of series [8]: Cytotoxicity against Escherichia coli WP2 (trpE65 deltauvrA) assessed as cell viability up to 10 to 300 ug/mL after 72 hrs in presence of 25 ug/plate 2-aminoanthracene and metabolic activation system S9. The class given is ADME, organism-based. Particulars: read-out: Activity. Put shortly: as §2
Series [9] can be described thus: Cytotoxicity against Escherichia coli WP2 (trpE65 deltauvrA) assessed as cell viability up to 10 to 300 ug/mL after 72 hrs in presence of 25 ug/plate 2-aminofluorene and metabolic activation system S9. The conditions noted are these: read-out: Activity. The class given is ADME, organism-based.
Series [10] in a line: Cytotoxicity against Escherichia coli WP2 (trpE65 deltauvrA) assessed as cell viability up to 10 to 300 ug/mL after 72 hrs in presence of 1700 ug/plate methyl methane sulfonate. The class given is organism-based. The conditions noted are these: Escherichia coli WP2 (trpE65 deltauvrA) cells, read-out: Activity. Put shortly:
as §2

Series [11] can be described thus: Cytotoxicity against Escherichia coli WP2 (trpE65 deltauvrApKM101) assessed as cell viability up to 10 to 300 ug/mL after 72 hrs in presence of 25 ug/plate 2-aminoanthracene and metabolic activation system S9. The class given is ADME, organism-based. The conditions noted are these: read-out: Activity. Put shortly:
as §2

Series [12] is described as follows: Cytotoxicity against Escherichia coli WP2 (trpE65 deltauvrApKM101) assessed as cell viability up to 10 to 300 ug/mL after 72 hrs in presence of 1700 ug/plate methyl methane sulfonate. The class given is organism-based. Particulars: Escherichia coli WP2 (trpE65 deltauvrApKM101) cells, read-out: Activity. Put shortly:
as §2

The test system of series [13] is Escherichia coli. The series can be described thus: Antimutagenic activity in Escherichia coli WP2 (trpE65 deltauvrApKM101) assessed as maximal inhibition of methyl methane sulfonate-induced mutagenic effect at 10 to 300 ug/plate after 72 hrs in absence of metabolic activation system S9 by Ames test. The class given is functional. Put shortly: as §1
In series [14] the test system is Escherichia coli. Nature of the series: Antimutagenic activity in Escherichia coli WP2 (trpE65 deltauvrApKM101) assessed as maximal inhibition of 2-aminoanthracene-induced mutagenic effect at 10 to 300 ug/plate after 72 hrs in presence of metabolic activation system S9 by Ames test. The class given is functional. The gist of the method: as §1
Series [15] can be described thus: Cytotoxicity against Escherichia coli WP2 (trpE65) assessed as cell viability up to 10 to 300 ug/mL after 72 hrs in presence of 25 ug/plate 2-aminofluorene and metabolic activation system S9. In kind it is ADME, organism-based. Particulars: read-out: Activity. Put shortly:
as §2

Series [16] is described as follows: Solubility of the compound up to 110 ug/mL. In kind it is physicochemical. The gist of the method: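 Compounds dissolved in DMSO by sonication, stock up to 12 mg/mL. Insolubility in the final assay mixture judged as a precipitate visible to the unaided eye.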

On to `CC(C)/C(=N/OS(=O)(=O)O)S[C@@H]1O[C@H](CO)[C@@H](O)[C@H](O)[C@H]1O` [GLUCOPUTRANJIVIN], for which the viability at 72 h in series [1] was found to be 93%; in series [3], 80%; in [7] it was 77%; in series [8], 77%; in [9], 77%; in series [10] it was 82%. The viability at 72 h came out at 93% in series [11], 80% in [12] and 77% in series [15]. The “inhibition (INH)” value with Escherichia coli [2] amounted to 44.6%; in the series on Escherichia coli [4], 61.6%; in the series with Escherichia coli [5] it was 32.8%; in the series on Escherichia coli [6], 80.1%; with Escherichia coli [13], 38.5%; with Escherichia coli [14], 21.5%. Besides, in [16], the solubility entry is “soluble”.

On to `CC(C)N=C=S` [ISOPROPYL ISOTHIOCYANATE], for which the viability at 72 h in series [1] is 93%; in series [3], 80%; in series [7] it was 77%; in [8], 77%; in series [9] it was 77%; in series [10], 82%. Besides, the viability at 72 h in [11] came out at 93%; in series [12] it was 80%; in [15], 77%. Also, the “inhibition (INH)” value in the series with Escherichia coli [2] was determined as 45.7%; with Escherichia coli [4] it was 57.9%; in the series with Escherichia coli [5] it was 9.7%; in the series with Escherichia coli [6], 81.9%; in the series with Escherichia coli [13], 32.9%; in the series with Escherichia coli [14], 18.6%. The solubility entry in series [16] is reported as “soluble”.
